In PubChem BioAssay AID1448 (The Scripps Research Institute Molecular Screening Center, 2008):
The whole screen tested about 220,000 compounds, of which about 630 (0.29%) were called active. What follows is part of a selection rich in actives, with near analogues and random picks from the rest. Values without a mark were called inactive.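 Rule for the calls: active = activation above its plate's cutoff, the mean activation of the plate's test wells plus 3 SD (cut at about 12% in these data); inactive = the rest.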

molecular target: Mucolipin-3 (Homo sapiens) (UniProt Q8TDD5); assay: activators of mucolipin-3 cation channel – cell-based, HEK293 TRPML3-YFP, Fluo-8 calcium fluorescence, 3 µM, primary screen (AID 1448); settings: at 3 µM, active compounds read high, 100% = the carbachol control signal;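 note: 0% = DMSO only wells and 100% = carbachol wells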
Method in brief: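 Test system: HEK293 cells stably carrying human TRPML3-YFP; Doses: single dose, 3 µM final nominal compound, 0.3% DMSO final; Schedule: dye loading 1 h 37 °C then 30 min ambient, 125 s read; Technique: Fluo-8 calcium fluorescence; Benchmarks: high control carbachol 87 µM, low control DMSO.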

Mucolipin-3 (Homo sapiens), sequence (Q8TDD5 whole entry, looked up): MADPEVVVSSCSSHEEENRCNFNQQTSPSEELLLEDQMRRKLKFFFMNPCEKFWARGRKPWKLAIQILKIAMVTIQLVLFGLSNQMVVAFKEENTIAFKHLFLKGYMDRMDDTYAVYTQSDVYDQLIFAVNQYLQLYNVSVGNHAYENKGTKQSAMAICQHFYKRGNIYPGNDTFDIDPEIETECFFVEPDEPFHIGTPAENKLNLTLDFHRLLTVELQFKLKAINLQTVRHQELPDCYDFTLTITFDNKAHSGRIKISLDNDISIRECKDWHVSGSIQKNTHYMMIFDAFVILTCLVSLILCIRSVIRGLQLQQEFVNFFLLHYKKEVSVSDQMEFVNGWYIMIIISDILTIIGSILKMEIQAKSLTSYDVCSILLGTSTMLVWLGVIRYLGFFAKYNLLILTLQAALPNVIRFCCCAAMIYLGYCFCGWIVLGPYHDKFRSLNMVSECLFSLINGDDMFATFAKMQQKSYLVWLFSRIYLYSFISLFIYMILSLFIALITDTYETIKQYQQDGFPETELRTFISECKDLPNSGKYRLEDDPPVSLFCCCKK

**Q.** For O=C(O)CCC(=O)Nc1nc2ccc([N+](=O)[O-])cc2s1, which activation is on record?
**A.** Its activation is 0.5%.

**Q.** With COCc1[nH][nH]c(=O)c1C=Nc1ccc(F)cc1F as the compound, how does the activation read?
**A.** Its activation is 0.21%.

**Q.** For C/C(=N\Nc1nc(N2CCOCC2)nc(N2CCOCC2)n1)c1ccc([N+](=O)[O-])cc1, which activation is on record?
**A.** The activation was 0.78%.

**Q.** Which activation does the source give for CCOC(=O)CC1C(=O)NCCN1C(=O)COc1ccc(Br)cc1C (centres undefined) here?
**A.** The activation was -0.14%.

**Q.** With COCCNc1cc(NCCOC)c([N+](=O)[O-])cc1[N+](=O)[O-] as the compound, how does the activation read?
**A.** Its activation is 0.69%.

**Q.** Which activation does the source give for Cc1ccc(N2C(=O)C3CC3C2=O)cc1 (centres undefined) here?
**A.** The activation was 0.72%.

**Q.** With O=C(CC(O)(C(F)(F)F)C(F)(F)F)Nc1ccc(Cl)c(Cl)c1 as the compound, how does the activation read?
**A.** The activation was 17.3% (active).

**Q.** COc1ccc(S(=O)(=O)NC(C)C(=O)Nc2cccc([N+](=O)[O-])c2)cc1 (centres undefined) was tested. Which activation did it give?
**A.** The activation was -0.47%.

**Q.** Which activation does the source give for COc1cc(OC)cc(C(=O)N[C@H](C(=O)Nc2nc3ccccc3[nH]2)C(C)C)c1 here?
**A.** Its activation is 0.87%.

**Q.** For O=S(=O)(N1CCCCC1)N1CCNCC1, which activation is on record?
**A.** Its activation is 0.7%.

**Q.** C=CCNC(=O)COC(=O)CNC(=O)c1cc(Cl)cc([N+](=O)[O-])c1 was tested. Which activation did it give?
**A.** The activation was 0.51%.

**Q.** How did the activation turn out when COC(=O)CCC(=O)N1CCCC(CO)(Cc2ccccc2)C1 (centres undefined) was run?
**A.** Its activation is 0.26%.

**Q.** For CCCc1nnc(SCC(=O)N2C(C)CCCC2C)n1CC (centres undefined), which activation is on record?
**A.** The activation was 20.2% (active).

**Q.** How did the activation turn out when COC(=O)c1ccc(NC(=O)c2ccccc2NS(=O)(=O)c2ccccc2)cc1 was run?
**A.** Its activation is 11.1%.

**Q.** Which activation does the source give for CCOc1ccc(Br)cc1S(=O)(=O)N1CCC(C(=O)O)CC1 here?
**A.** The activation was 1.07%.

**Q.** Which activation does the source give for Cn1ccc(NC(=O)Nc2ccc(Cl)cc2)n1 here?
**A.** Its activation is 1.03%.

**Q.** With Cc1ccc2c(c1)-c1c(ssc1=S)C(C)(C)N2C(=O)CN1C(=O)c2ccccc2C1=O as the compound, how does the activation read?
**A.** Its activation is -0.04%.

**Q.** For CCN(CC)c1ccc(C(=O)c2cnc(/N=C/N(C)C)s2)cc1, which activation is on record?
**A.** Its activation is -0.38%.

**Q.** With CCC(C(=O)OCC(=O)Nc1ccc(C(=O)Nc2ccc(OC)cc2)cc1)c1ccccc1 (centres undefined) as the compound, how does the activation read?
**A.** Its activation is 1.2%.

**Q.** How did the activation turn out when Cc1cccn2c(=O)c(/C=C3\SC(=S)N(CC(C)C)C3=O)c(NCCCOC(C)C)nc12 was run?
**A.** Its activation is 0.65%.

**Q.** How did the activation turn out when CC1=CC2=NC(=O)/C(=C/c3coc4ccccc4c3=O)C(=N)N2O1 was run?
**A.** The activation was 18.6% (active).

**Q.** For COc1cc(NC(=O)c2ccccc2NS(=O)(=O)c2ccc(Cl)s2)cc(OC)c1, which activation is on record?
**A.** Its activation is 12.1% (active).

**Q.** For O=C(c1nnc(-c2ccc(Cl)cc2)o1)C1CCCC1, which activation is on record?
**A.** Its activation is 0.06%.

**Q.** For Cc1ccc(OCC(=O)Nc2ccccc2Sc2ccc(Cl)cc2)c([N+](=O)[O-])n1, which activation is on record?
**A.** Its activation is 0.1%.

**Q.** How did the activation turn out when CC(C)(C)OC(=O)N1CCC(NC(=O)c2[nH]cnc2C(=O)N[C@@H](Cc2ccccc2)C(=O)OCc2ccccc2)CC1 was run?
**A.** The activation was 0.25%.

**Q.** How did the activation turn out when CCOC(=O)C1=C(NC(=S)NC(=O)c2ccccc2)c2ccccc2CC1(C)C was run?
**A.** The activation was 43.3% (active).

**Q.** Which activation does the source give for CCCCN(CCCC)CC(O)Cn1c2ccccc2c(=O)c2ccccc21 (centres undefined) here?
**A.** Its activation is 0.31%.

**Q.** How did the activation turn out when COc1ccc(N2C(=O)/C(=C\c3ccco3)N=C2SCC(N)=O)cc1Cl was run?
**A.** Its activation is 0.09%.

**Q.** For COc1cc2nc(CN(C)Cc3ccc(F)cc3)[nH]c(=O)c2cc1OC, which activation is on record?
**A.** Its activation is 0.67%.

**Q.** How did the activation turn out when CN(Cc1nc(-c2cnccn2)no1)Cc1n[nH]c2c1CCCCC2 was run?
**A.** Its activation is 0.69%.

**Q.** With O=C(Nc1ccc(N2CCN(C(=O)c3ccccc3)CC2)c(Cl)c1)c1ncn[nH]1 as the compound, how does the activation read?
**A.** Its activation is -0.11%.

**Q.** CN(c1ccccc1)c1ccc(/C=c2\s/c(=C(/C#N)C(=O)C(C)(C)C)n(Cc3ccco3)c2=O)cc1 was tested. Which activation did it give?
**A.** The activation was 14.8% (active).

**Q.** With CN(C)c1ccnc2sc(C(=O)c3ccccc3)c(N)c12 as the compound, how does the activation read?
**A.** Its activation is -0.55%.

**Q.** How did the activation turn out when COc1ccc(N=C(C)c2sc3ccccc3c2O)cc1 was run?
**A.** Its activation is 2.16%.

**Q.** How did the activation turn out when CN1CCN(/N=C/c2ccc(-c3ccc([N+](=O)[O-])cc3)o2)CC1 was run?
**A.** Its activation is 4.1%.

**Q.** For CCN1/C(=C\c2ccc3ccccc3[n+]2CC)Sc2cc(C)ccc21, which activation is on record?
**A.** Its activation is 16.6% (active).

**Q.** How did the activation turn out when CCCC(=O)Nc1ccc2c(c1)nc(CCNC(=O)c1ccco1)n2C was run?
**A.** The activation was 0.81%.

**Q.** Which activation does the source give for O=C(Nc1ccccc1N1CCOCC1)c1csc2c1CCCC2 here?
**A.** The activation was -1.45%.

**Q.** With CC1=NN(Cc2ccccc2)C(=O)/C1=C/c1ccc(N(C)C)cc1 as the compound, how does the activation read?
**A.** The activation was -2.14%.

**Q.** CCN1CCN(CCNC(=O)c2ccc(/C=C3/Sc4ccccc4N(Cc4cccc(C)c4)C3=O)cc2)CC1 was tested. Which activation did it give?
**A.** Its activation is 1.89%.

**Q.** With O=S(=O)(Nc1cc(S(=O)(=O)N2CCOCC2)ccc1N1CCCC1)c1cccs1 as the compound, how does the activation read?
**A.** The activation was -0.45%.

**Q.** COc1cc(N/C=C2\CC(=O)NC(C)=C2C#N)cc(OC)c1OC was tested. Which activation did it give?
**A.** Its activation is 0.7%.

**Q.** With Cc1ccc(F)cc1NC(=O)N1CCCN(c2ccc(C(F)(F)F)cn2)CC1 as the compound, how does the activation read?
**A.** Its activation is 2.2%.

**Q.** Which activation does the source give for Cc1cc(NC(=O)CCC(=O)N(CC(=O)NCC2CCCO2)c2ccccc2C)no1 (centres undefined) here?
**A.** Its activation is -0.47%.

**Q.** How did the activation turn out when O=[N+]([O-])c1cc(S(=O)(=O)Nc2cccc(Cl)c2)ccc1N=Nc1c(O)[nH]c2ccccc12 was run?
**A.** The activation was 0.58%.

**Q.** With c1ccc2c(C[n+]3csc4ccccc43)cccc2c1 as the compound, how does the activation read?
**A.** The activation was 34.1% (active).

**Q.** How did the activation turn out when CC(NC(=O)COC(=O)c1ccc2c(c1)OCO2)c1ccccc1 (centres undefined) was run?
**A.** Its activation is -0.07%.

**Q.** How did the activation turn out when O=C(NNS(=O)(=O)Cc1ccccc1)c1ccc([N+](=O)[O-])cc1 was run?
**A.** The activation was 0.34%.

**Q.** How did the activation turn out when COc1cc(/C=C(\C#N)c2nc3c(s2)CC(C)CC3)ccc1O (centres undefined) was run?
**A.** Its activation is 12.4% (active).

**Q.** For CC(C)N(C(=O)CSc1nc(COc2ccccc2)nc2ccccc12)C(C)C, which activation is on record?
**A.** Its activation is -1.84%.

**Q.** How did the activation turn out when COc1cc(/C=N/Nc2nc3ccccc3s2)ccc1O was run?
**A.** The activation was -0.85%.

**Q.** How did the activation turn out when COc1cc(-c2cc(C(=O)OCC(=O)Nc3ccc4c(c3)OCO4)c3ccccc3n2)cc(OC)c1OC was run?
**A.** Its activation is -0.31%.

**Q.** Which activation does the source give for O=C(NCCc1c[nH]c2ccccc12)C(=O)NCC1CCCO1 (centres undefined) here?
**A.** The activation was 0.08%.

**Q.** With Cn1c2c(c(=O)n(C)c1=O)C(c1cccc(F)c1)C(C#N)=C(N)O2 (centres undefined) as the compound, how does the activation read?
**A.** Its activation is 0.03%.

**Q.** How did the activation turn out when COc1cc(OC)c(-n2cc(-c3ccc(Cl)cc3)[nH]c2=O)cc1Cl was run?
**A.** Its activation is 12.1% (active).

**Q.** With CCN(CC)c1ccc2cc(C(=O)O)c(=O)oc2c1 as the compound, how does the activation read?
**A.** Its activation is 0.92%.

**Q.** With CCn1c(CSc2nc(C)cc(C)n2)nnc1SCC(N)=O as the compound, how does the activation read?
**A.** Its activation is 0.87%.

**Q.** CCCCC(=O)NNC(=S)NC(=O)C(c1ccccc1)c1ccccc1 was tested. Which activation did it give?
**A.** Its activation is 74.5% (active).

**Q.** CC(NC(=O)C(C)(C)C)C(c1cccs1)N1CCN(Cc2ccccc2)CC1 (centres undefined) was tested. Which activation did it give?
**A.** The activation was -0.4%.
